Measurements pooled from the literature.
Effect on: metabolic stability
Species: human
Matrix: liver microsomes

Compound	concentration	pH	microsomal CLint [µL/min/mg]
CONC(=O)c1cccc2c1cc(C)n2-c1nc2c(c(NCc3ccccc3)n1)CCCN2	1 µM	pH 7.4	98.7
O=C1NC(CF)(CF)C(=O)N1c1ccc(F)c(C(F)(F)F)c1	–	–	< 7
CC(C)(C)OC(=O)N1CCC(Oc2ccc3c(=O)c4c(F)cc(Cl)cc4[nH]c3c2)C1 (stereo not drawn)	1 µM	pH 7.4	17.3
Cc1ccc(Oc2ccc(NC(=O)CNc3ccccc3N3CCCC3=O)cc2)cc1	–	–	102
CCCN(CCC)CCCOc1ccc2c(=O)c3c([nH]c2c1)CCCC3	1 µM	pH 7.4	37.1
Cc1ccc(N(c2ccc(NC(=O)CN(C)c3ccccc3N3CCCC3=O)cn2)C(C)C)cc1	–	–	270
O=c1c2ccc(OCc3cccc(OC(F)(F)F)c3)cc2[nH]c2cc(F)cc(Cl)c12	1 µM	pH 7.4	22.5
O=C(NCc1nc(-c2ccc(C(F)(F)F)cc2)cs1)[C@H]1CCCN(C(=O)COCCN2CCCC2)C1	0.5 µM	–	14
O=c1c2ccc(Oc3ccc(OC(F)(F)F)cc3)cc2[nH]c2cc(Cl)c(F)cc12	1 µM	pH 7.4	5.07
Cc1ccc(Nc2cnnc3ccc(-c4ccc(N5CCCN(C)CC5)cc4)cc23)cn1	–	–	75
CC1(C)NC(=O)N(c2ccc(F)c(F)c2)C1=O	–	–	< 7
CCOCC(=O)N1C2CCC(C(=O)NCc3nc(-c4ccc(C#N)cc4)cs3)C1CC2 (stereo not drawn)	0.5 µM	–	42
O=C1NC2(CCS(=O)(=O)CC2)C(=O)N1c1ccc(F)c(C(F)(F)F)c1	–	–	< 7
O=C(NCc1nc(-c2ccccc2)cs1)[C@H]1CCCN(C(=O)[C@H]2CCCO2)C1	0.5 µM	–	35
O=c1c2ccc(OC3CCNCC3)cc2[nH]c2cc(F)cc(Cl)c12	1 µM	pH 7.4	13.9
COCC(=O)N1CCC[C@H](C(=O)NCc2nc(-c3ccc(Cl)cc3)cs2)C1	0.5 µM	–	25
Cc1[nH]c(C)c(S(=O)(=O)Nc2ccc(C(F)(F)F)c(Cl)c2Cl)c1C(=O)N1CCC(F)(F)C1	–	–	7.4
C[C@H]1[C@@H](C(=O)NCc2nc(-c3ccc(C#N)cc3)cs2)CCCN1C(=O)[C@H]1CCO1	0.5 µM	–	131
CCCN(CCC)CCOc1ccc2c(=O)c3c([nH]c2c1)CCCC3	1 µM	pH 7.4	17.5
COCC(=O)N1CCC[C@H](C(=O)NCc2nc(-c3ccc(NC4CCC4)nc3)cs2)C1	0.5 µM	–	15
Cc1ccc(C(C)(C)c2ccc(NC(=O)CN(C)c3ccccc3N3CCCC3=O)cc2)cc1	–	–	263
